15 molecules from publication PMC10438863 (Journal of Enzyme Inhibition and Medicinal Chemistry, 2023) can be followed below.

Molecules are shown by their SMILES.

As a reminder, the inhibition is the drop in the measured response relative to a control, in per cent.

The subject of the experiment is K562 cell line. Put plainly: CCK-8 antiproliferative assay, K562. The format is cell-based. Conditions: Homo sapiens, K562, 72 h, read-out: Inhibition rate (%). Summed up:
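Cells were grown in RPMI-1640 with 10% FBS at 37 °C in 5% CO2. About 3.5 × 10^3 cells/well were seeded, grown 24 h, then given test compound at several concentrations for 72 h in triplicate wells. CCK-8 was added for 2–3 h and OD read at 450 nm to give inhibition rate or IC50. K562 screen: mean of ≥2 independent experiments. Five-line panel: mean ± SD of three.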
In general terms: Tetrazolium dyes change colour on reduction, which living cells bring about.
In the case of `COc1cc2c(c(OC)c1OC)CC(Cc1ccc(F)c(F)c1)C2` (stereo not drawn) [Compound 12g, 2–(3,4-difluorobenzyl)-4,5,6-trimethoxy-2,3-dihydro-1H-indene], the inhibition at 0.1 µM worked out at 4.71% and the inhibition at 1 µM is 7.74%.

As to `COc1cc2c(c(OC)c1OC)CC(Cc1ccc(C)c(F)c1)C2` (stereo not drawn) [Compound 12f, 2–(3-fluoro-4-methylbenzyl)-4,5,6-trimethoxy-2,3-dihydro-1H-indene], the inhibition at 0.1 µM stood at 6.65% and the inhibition at 1 µM was 72%.

For the molecule `COc1cc2c(c(OC)c1OC)CC(Cc1ccc(N(C)C)cc1)C2` (stereo not drawn) [Compound 12o, N,N-dimethyl-4-((4,5,6-trimethoxy-2,3-dihydro-1H-inden-2-yl)methyl)aniline], the inhibition at 0.1 µM is 5.65% and the inhibition at 1 µM stood at 6.97%.

Take `COc1ccc(CC2Cc3cc(OC)c(OC)c(OC)c3C2)cc1F` (stereo not drawn) [Compound 12e, 2–(3-fluoro-4-methoxybenzyl)-4,5,6-trimethoxy-2,3-dihydro-1H-indene]: the inhibition at 0.1 µM is 10.2% and the inhibition at 1 µM came to 67%.

For `COc1cc2c(c(OC)c1OC)CC(Cc1ccc(C(F)(F)F)cc1)C2` (stereo not drawn) [Compound 12p, 4,5,6-trimethoxy-2–(4-(trifluoromethyl)benzyl)-2,3-dihydro-1H-indene], the inhibition at 0.1 µM turned out to be 12.6% and the inhibition at 1 µM stood at 15.4%.

Consider `COc1ccc(CC2Cc3cc(OC)c(OC)c(OC)c3C2)cc1OC` (stereo not drawn) [Compound 12b, 2–(3,4-dimethoxybenzyl)-4,5,6-trimethoxy-2,3-dihydro-1H-indene], for which the inhibition at 0.1 µM worked out at 5.8% and the inhibition at 1 µM was 15.2%.

With `COc1cc2c(c(OC)c1OC)CC(Cc1ccc(N)cc1)C2` (stereo not drawn) [Compound 12n, 4-((4,5,6-trimethoxy-2,3-dihydro-1H-inden-2-yl)methyl)aniline], the inhibition at 0.1 µM was 5.81% and the inhibition at 1 µM is 78.8%.

With `COc1cc2c(c(OC)c1OC)CC(Cc1ccc(C)c(C)c1)C2` (stereo not drawn) [Compound 12i, 2–(3,4-dimethylbenzyl)-4,5,6-trimethoxy-2,3-dihydro-1H-indene], the inhibition at 0.1 µM is 3% and the inhibition at 1 µM came to 66%.

With `COc1cc(CC2Cc3cc(OC)c(OC)c(OC)c3C2)cc(OC)c1OC` (stereo not drawn) [Compound 12c, 4,5,6-trimethoxy-2–(3,4,5-trimethoxybenzyl)-2,3-dihydro-1H-indene], the inhibition at 0.1 µM amounted to 6.96% and the inhibition at 1 µM worked out at 9.48%.

In the case of `COc1ccc(CC2Cc3cc(OC)c(OC)c(OC)c3C2)cc1` (stereo not drawn) [Compound 12a, 4,5,6-trimethoxy-2–(4-methoxybenzyl)-2,3-dihydro-1H-indene], the inhibition at 0.1 µM turned out to be 5.71% and the inhibition at 1 µM amounted to 72.4%.

For the molecule `COc1cc2c(c(OC)c1OC)CC(Cc1ccc3cc[nH]c3c1)C2` (stereo not drawn) [Compound 12u, 6-((4,5,6-trimethoxy-2,3-dihydro-1H-inden-2-yl)methyl)-1H-indole], the inhibition at 0.1 µM was 10.8% and the inhibition at 1 µM was found to be 83.9%.

For the molecule `COc1cc2c(c(OC)c1OC)CC(Cc1cccc3[nH]ccc13)C2` (stereo not drawn) [Compound 12s, 4-((4,5,6-trimethoxy-2,3-dihydro-1H-inden-2-yl)methyl)-1H-indole], the inhibition at 0.1 µM is 9.67% and the inhibition at 1 µM was determined as 67.1%.

For `COc1cc2c(c(OC)c1OC)CC(Cc1cccc3c1ccn3C)C2` (stereo not drawn) [Compound 12v, 1-methyl-4-((4,5,6-trimethoxy-2,3-dihydro-1H-inden-2-yl)methyl)-1H-indole], the inhibition at 0.1 µM was 5.02% and the inhibition at 1 µM worked out at 28.5%.

As to `COc1cc2c(c(OC)c1OC)CC(Cc1ccc(O)cc1)C2` (stereo not drawn) [Compound 12m, 4-((4,5,6-trimethoxy-2,3-dihydro-1H-inden-2-yl)methyl)phenol], the inhibition at 0.1 µM was 2.9% and the inhibition at 1 µM was determined as 16.4%.

Take `COc1cc2c(c(OC)c1OC)CC(Cc1ccc(N)c(C)c1)C2` (stereo not drawn) [Compound 12h, 2-methyl-4-((4,5,6-trimethoxy-2,3-dihydro-1H-inden-2-yl)methyl)aniline]: the inhibition at 0.1 µM came out at 2.25% and the inhibition at 1 µM is 79.8%.
